# Bioassay records (PubChem BioAssay)
# GPR7 antag – human neuropeptides B/W receptor 1 antagonism; P48145; GPR7-expressing cells, fluorescence antagonist assay; inhibition, % at 4.4 µM; actives 1.1% (n = 290,000); AID 1861; in the data active = inhibition above about 16%, passing the limit was not always enough;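 also: cells stimulated with the agonist NPW; 0% = agonist with vehicle and 100% = vehicle without agonist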
# Target sequence (P48145 whole entry, looked up): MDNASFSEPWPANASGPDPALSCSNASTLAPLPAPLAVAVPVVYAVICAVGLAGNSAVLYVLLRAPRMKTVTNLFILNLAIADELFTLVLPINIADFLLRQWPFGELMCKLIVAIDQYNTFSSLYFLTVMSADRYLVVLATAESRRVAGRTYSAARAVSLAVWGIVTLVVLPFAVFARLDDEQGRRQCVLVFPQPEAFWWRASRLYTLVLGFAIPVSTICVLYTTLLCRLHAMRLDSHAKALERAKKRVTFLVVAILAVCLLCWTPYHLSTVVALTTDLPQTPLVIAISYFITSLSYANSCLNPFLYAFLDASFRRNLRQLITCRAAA
# OX1R antag-1 – blocks the human orexin 1 receptor; O43613; CHO/OX1R cells, Fluo-8 calcium fluorescence, orexin A; inhibition, % at 5 µM; actives 0.43% (n = 330,000); AID 434989;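 active = inhibition above its plate's threshold, mean inhibition of all tested compounds on the plate plus 3 SD, cut at about 37% in these data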;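 also: 0% = orexin A challenge wells and 100% = SB-334867-A antagonist wells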
# GalR3 antagonist – human GalR3 antagonism; HEK293 GalR3-CNG cAMP membrane potential fluorescence; galR3 body fused to GalR1 C-terminus; inhibition, % at 3 µM; actives 0.44% (n = 360,000); AID 651719;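 active = inhibition above the screen-wide average plus 3 SD, cut at about 13% in these data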;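 also: forskolin and galanin both at EC90 stimulate the cells; cAMP rise reported by CNG channel membrane potential dye signal; 0% = forskolin plus galanin with DMSO and 100% = forskolin alone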
# Target sequence (O60755 1-299 limits assumed): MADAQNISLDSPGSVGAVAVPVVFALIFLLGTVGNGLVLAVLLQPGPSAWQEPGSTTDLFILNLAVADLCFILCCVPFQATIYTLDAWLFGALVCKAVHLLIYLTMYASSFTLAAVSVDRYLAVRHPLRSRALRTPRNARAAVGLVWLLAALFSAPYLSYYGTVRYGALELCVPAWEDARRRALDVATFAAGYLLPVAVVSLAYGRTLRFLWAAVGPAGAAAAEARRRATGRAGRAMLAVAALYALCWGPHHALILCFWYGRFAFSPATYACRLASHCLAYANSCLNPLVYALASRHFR
# OX1R antag-2 – OX1R (human) antagonism | O43613 | OX1R-expressing cells, FRET antagonist read-out | inhibition, % at 6.6 µM | actives 1.8% (n = 330,000) | AID 485270; in the data active = inhibition mostly above about 38%, no sharp cut-off; inactive = mostly below about 40%;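 also: 0% = agonist challenge alone and 100% = reference antagonist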
# CHO parental Ca – counter-screen for OX1R antagonists: effect in parental CHO cells | parental CHO-K1, ATP-induced calcium, Fluo-8 fluorescence | inhibition, % at 5.6 µM | actives 0.63% (n = 330,000) | AID 463079;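 active = inhibition above that plate's mean sample inhibition plus 3 SD, cut at about 26% in these data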;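 also: 0% = ATP-challenged DMSO wells and 100% = DMSO wells without ATP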
#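 Assay system: parental CHO cells; Read-out basis: percent inhibition of ATP-evoked calcium rise, normalized to controls; Benchmarks: ATP and no-ATP DMSO wells; Compound dosing: single nominal dose of 5.6 µM per compound; Signal: Fluo-8 calcium dye fluorescence; Also added: ATP as calcium-mobilizing challenge; Repeats: singlicate.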
# OX1R Fluo8 conf – OX1R (human) antagonism, confirmed. shares compounds with OX1R antag-1. CHO/OX1R cells, orexin A calcium Fluo-8 fluorescence. inhibition, % at 5 µM. actives 38% (n = 1,100); in the data active = inhibition above about 29%;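 also: 0% = agonist challenge alone and 100% = reference antagonist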
# CHO Ca counter – counter-screen: parental CHO calcium response change, triplicate; shares compounds with OX1R antag-1; actives 9.3% (n = 1,100); inhibition, % at 5.6 µM; AID 492965; parental CHO-K1, ATP-induced calcium, Fluo-8 fluorescence;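 active = inhibition above a per-plate limit, the mean inhibition of that plate's test compounds plus 3 SD, cut at about 25% in these data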;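 also: 0% = ATP challenge with DMSO and 100% = DMSO without ATP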
# OX1R HTRF conf – OX1R (human) antagonism, HTRF confirmed. actives 49% (n = 1,800). OX1R-expressing cells, HTRF antagonist assay. AID 492964. inhibition, % at 6.6 µM. shares compounds with OX1R antag-2; in the data active = inhibition above about 55%;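 also: CHO cells expressing OX1R stimulated with orexin A at about EC80; 0% = agonist challenge alone and 100% = reference antagonist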
# CHO-K1 HTRF – counter-screen for OX1R antagonists: effect in parental CHO-K1 cells; actives 48% (n = 1,800); AID 493232; shares compounds with OX1R antag-2; inhibition, % at 6.6 µM; HTRF counterscreen; in the data active = inhibition above about 17%;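 also: 0% = agonist challenge with vehicle and 100% = vehicle alone without agonist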
# Active calls of the source: *; x = no result given. Compounds with a hit are over-represented: about 3.1% of the library has one in this group of screens.
SMILES,GPR7 antag,OX1R antag-1,GalR3 antagonist,OX1R antag-2,CHO parental Ca,OX1R Fluo8 conf,CHO Ca counter,OX1R HTRF conf,CHO-K1 HTRF
O=C(CC1C(=O)NCCN1Cc1cccc(F)c1)NC1CCCCCC1 (configuration not stated),-4.8,-15.7,-1.9,13.6,-24.2,x,x,x,x
CCOCCn1c(=O)c2c(nc3n2CC(C)CN3CCc2ccccc2)n(C)c1=O (configuration not stated),-7.5,-29.5,2.6,15.9,-6.3,x,x,x,x
O=C(C1CCCN(S(=O)(=O)c2cccc3nsnc23)C1)N1CCc2ccccc21 (configuration not stated),-12.1,26.7,0.0,102.6*,4.5,-7.2,-12.6,24.6,10.0
Cc1ccc(-c2c(C(=O)N/N=C/c3ccc4c(c3)OCO4)nnn2-c2nonc2N)cc1,-10.4,46.4,-7.5,74.2*,-10.5,27.8,2.7,88.0*,0.4
Cc1nc(N2CCN(C)CC2)c2sc(=S)n(-c3ccccc3)c2n1,-0.3,-24.0,2.6,8.5,-7.1,x,x,x,x
COc1cc([N+](=O)[O-])c(N2CCOCC2)c([N+](=O)[O-])c1OC,-1.5,-13.3,4.9,21.9,-21.2,x,x,x,x
O=C(N[C@H](Cc1ccccc1)C(=O)NC1CCCCC1)[C@H]1O[C@@H](n2ccc(=O)[nH]c2=O)[C@H](O)[C@@H]1O,x,x,-3.0,x,x,x,x,x,x
Cc1nc2c(-c3ccccc3)c(C)nn2c(N)c1-c1ccccc1,-5.7,46.4*,-4.5,81.0*,-17.0,26.9,5.5,78.6*,12.4
CCOC(=O)c1nn(-c2cccc(Cl)c2)c2nc(Nc3ccccc3)cc(=O)n12,-6.2,-4.6,-3.8,8.5,0.0,x,x,x,x
COc1ccc(OCC(=O)Nc2cccc3cccnc23)cc1,-7.0,27.9,-2.1,87.0*,-24.4,4.4,-4.5,33.0,4.1
Cc1cnc(NC(=O)c2ccc(-c3nc4ccccc4s3)o2)s1,-8.7,82.0*,4.7,106.4*,-26.7,82.8*,-7.8,100.7*,10.5
CS(=O)(=O)c1ccc(Cl)c(NC(=O)CN2CCN(S(=O)(=O)/C=C/c3ccccc3)CC2)c1,x,x,-2.2,x,x,x,x,x,x
OCCn1c(SCCOc2ccccc2F)nc2ccccc21,-3.7,52.3*,-2.4,104.7*,-16.7,10.6,-7.5,49.5,-5.1
CCN(c1ccccc1)S(=O)(=O)c1ccc(Cl)c(NC(=O)CNC(C)c2ccccc2)c1 (configuration not stated),x,50.1*,-3.8,28.1*,-11.5,22.3,37.4*,29.2,-1.5
O=C(N/N=C/c1ccco1)C1CCCC1,-10.8,-9.3,x,24.2,-6.5,x,x,x,x
CCn1c2ccccc2c2cc(NC(=O)c3cccc(OC)c3)ccc21,-6.7,97.0*,x,103.8*,-8.2,97.3*,-12.2,102.6*,14.4
COc1ccc2[nH]cc(/C=C/C(=O)c3ccccc3)c2c1,-2.1,34.3,-3.0,59.2*,-27.5,16.9,-3.9,40.9,9.7
CCn1c(SCC(=O)Nc2ccc3c(c2)c2ccccc2n3CC)nnc1-c1cnccn1,-9.8,90.6*,-1.3,89.4*,-17.4,67.6*,-14.6,92.1*,9.3
C[C@H](c1ccccc1)N1C[C@@H](COCc2ccccc2)Oc2cccc(F)c2S1(=O)=O,x,x,-7.6,x,x,x,x,x,x
Fc1cccc(-c2cc3nc(-c4ccccc4)cc(N4CCC5(CC4)OCCO5)n3n2)c1,-18.4,45.6*,-0.7,72.0*,-18.1,51.6*,-19.9,39.6,-10.6
COC(=O)C1=C(C)N(C)C(=NCc2ccccc2C(F)(F)F)NC1c1cccc(F)c1 (configuration not stated),x,x,-5.7,x,x,x,x,x,x
Cc1ccc(SCc2c(C(=O)N/N=C/c3ccc4c(c3)OCO4)nnn2-c2nonc2N)cc1,-7.8,34.1,-6.5,60.3*,-14.3,12.2,14.1,81.8*,6.8
CCCN(CCC)c1cc(=O)nc2ccccn12,x,x,-7.0,x,x,x,x,x,x
Cn1c(N)c(C(=O)N/N=C/c2ccccc2)sc1=S,-0.2,90.9*,-0.2,93.1*,-8.0,72.8*,6.2,94.9*,17.0*
CC(C)C[C@H]1CN([C@@H](Cc2ccc(O)cc2)CN2CCCC2CN2C(=S)NC[C@@H]2Cc2ccccc2)C(=S)N1CC1CCCCC1 (some centres not stated),x,x,-2.3,x,x,x,x,x,x
SMILES,GPR7 antag,OX1R antag-1,GalR3 antagonist,OX1R antag-2,CHO parental Ca,OX1R Fluo8 conf,CHO Ca counter,OX1R HTRF conf,CHO-K1 HTRF
Cc1cc(O)ccc1C1(c2ccc(O)cc2C)OC(=O)c2ccccc21,14.7,8.2,-2.7,11.9,-6.5,x,x,x,x
COc1ccc(S(=O)(=O)N2CCCCC2)cc1NC(=O)Cc1ccc(Br)cc1,x,x,-1.6,x,x,x,x,x,x
COCCCNC(=O)C[C@H]1C[C@@]2(C(=O)OC)C(=C[C@H](C(C)C)O[C@@H]2C2CC2)N(Cc2ccccc2)C1=O,x,x,-6.0,x,x,x,x,x,x
Cc1ccn2cc(C(=O)Nc3ccccc3N3CCOCC3)nc2c1,-4.0,-26.1,-3.5,17.8,-12.7,x,x,x,x
COc1ccc(N(CC(=O)NCCc2ccc(C)cc2)S(=O)(=O)c2c(C)noc2C)cc1,-3.1,27.1,-6.0,54.6*,-3.6,34.4*,-19.9,84.0*,4.4
Cc1cccc(C)c1NS(=O)(=O)c1ccc2c(c1)C(=O)c1ccccc1C2=O,-11.6,-16.2,-8.5,4.5,-4.7,x,x,x,x
COc1ccc(Cl)cc1-c1cc(C(=O)NCc2ccccc2)[nH]n1,x,x,0.6,x,x,x,x,x,x
NC(=O)C1CN(C(=O)c2cccc(S(=O)(=O)N3CCc4ccccc43)c2)c2ccccc2O1 (configuration not stated),x,51.9*,0.6,69.0*,-12.1,37.4*,-16.4,67.0*,-2.6
O=C(NCCc1ccccc1)C(c1cccs1)N(C(=O)c1csnn1)C1CC1 (configuration not stated),0.0,-33.0,-5.2,16.2,-11.1,x,x,x,x
CCOC(=O)c1c(C)[nH]c(C)c1C(=O)Cn1nnc(-c2ccccc2C)n1,-17.8,29.3,-2.1,54.5*,6.4,28.9*,6.8,64.6*,6.7
CC(=O)C1=C(C)NC(=S)NC1c1ccc(F)cc1 (configuration not stated),x,x,-5.4,x,x,x,x,x,x
Cc1ccc(/C=N/NC(=O)c2ccccc2OCc2ccc(F)cc2)o1,2.5,-32.7,-8.1,17.5,-30.0,x,x,x,x
COc1ccccc1CNS(=O)(=O)c1ccc2c(c1)CC(C)N2C(=O)C1CCC1 (configuration not stated),8.5,55.1*,3.4,59.9*,15.0,30.4*,16.3,67.9*,-9.2
COCCCNC(=O)CCC(=O)NNc1nc2ccccc2c2nc(-c3ccccc3)nn12,2.3,33.4,2.1,95.3*,-25.5,28.9*,-13.1,81.5*,-1.2
Cc1ccc(-c2csc3nnc(SCC(=O)Nc4nsc(-c5ccccc5)n4)n23)cc1,2.8,67.9*,-4.7,81.8*,-31.5,48.5*,-21.0,91.2*,6.3
CC(=O)Nc1nc(C)c(CCCOc2ccc([N+](=O)[O-])cc2)c(=O)[nH]1,-1.9,-0.4,-10.0,-2.7,0.3,x,x,x,x
